Assay results from ChEMBL document CHEMBL1157011, “8-Sulfonyl-substituted tetrahydro-1H-pyrido[4,3-b]indoles as 5-HT6 receptor antagonists” (Eur J Med Chem, 2010).
Each block holds one compound with its values, some of them ahead of it.

Columns and labels:
[1] = target: T1, 5-hydroxytryptamine receptor 6 (Homo sapiens, UniProt P50406); experiment: Binding affinity to human recombinant 5HT6 receptor
[2] = target: 5-hydroxytryptamine receptor 6 (Rattus norvegicus, UniProt P31388); experiment: Binding affinity to rat recombinant 5HT6 receptor
Chain of 5-hydroxytryptamine receptor 6 (Rattus norvegicus, UniProt P31388) (P31388 whole entry): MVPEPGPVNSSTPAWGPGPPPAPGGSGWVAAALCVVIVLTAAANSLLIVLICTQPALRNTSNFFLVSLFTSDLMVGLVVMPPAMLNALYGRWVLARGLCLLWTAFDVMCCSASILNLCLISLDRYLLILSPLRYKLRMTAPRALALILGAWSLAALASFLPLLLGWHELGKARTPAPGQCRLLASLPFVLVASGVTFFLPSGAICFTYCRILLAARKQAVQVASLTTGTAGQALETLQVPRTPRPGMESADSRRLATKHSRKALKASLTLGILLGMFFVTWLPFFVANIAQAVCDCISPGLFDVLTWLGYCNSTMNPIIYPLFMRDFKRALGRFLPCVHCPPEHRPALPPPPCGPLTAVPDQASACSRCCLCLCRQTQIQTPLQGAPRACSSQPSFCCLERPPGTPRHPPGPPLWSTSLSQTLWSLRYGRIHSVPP

[3] = target: T1, 5-hydroxytryptamine receptor 6; experiment: Antagonist activity at human recombinant 5HT6 receptor expressed in HEK293 cells assessed as inhibition of serotonin-induced cAMP production by LANCE assay relative to serotonin; type: functional, cell-based
Method in brief: (§1)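 HEK-293 cells with a tetracycline-inducible (T-Rex) human 5-HT6 receptor, grown in DMEM/10% FBS with blasticidin S and zeocin and induced with tetracycline the day before. Medium was swapped for HBSS with 1 mM MgCl2, 1 mM CaCl2, IBMX and 5 mM HEPES, pH 7.4. Compounds (0.1% DMSO) were added 15 min at RT, then 10 nM serotonin for 30 min. cAMP read by LANCE; 2 independent experiments in duplicate.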

[4] = target: T2, 5-hydroxytryptamine receptor 1A (Homo sapiens, UniProt P08908); experiment: Binding affinity to 5HT1A receptor by radioligand displacement assay
T2 sequence (P08908 whole entry): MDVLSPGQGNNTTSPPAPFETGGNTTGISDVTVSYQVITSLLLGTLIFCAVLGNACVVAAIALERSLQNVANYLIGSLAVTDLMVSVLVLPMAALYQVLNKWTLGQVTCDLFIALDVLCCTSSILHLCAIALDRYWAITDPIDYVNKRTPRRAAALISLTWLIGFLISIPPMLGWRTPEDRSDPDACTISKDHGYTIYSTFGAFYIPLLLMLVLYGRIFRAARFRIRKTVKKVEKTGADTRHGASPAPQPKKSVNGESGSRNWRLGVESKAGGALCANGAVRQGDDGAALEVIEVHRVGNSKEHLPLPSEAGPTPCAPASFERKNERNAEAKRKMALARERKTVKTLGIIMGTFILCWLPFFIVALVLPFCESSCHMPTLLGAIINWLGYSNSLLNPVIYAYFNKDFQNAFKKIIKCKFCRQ

[5] = target: T3, 5-hydroxytryptamine receptor 2C (Homo sapiens, UniProt P28335); experiment: Binding affinity to 5HT2C receptor by radioligand displacement assay
T3 sequence (P28335 whole entry): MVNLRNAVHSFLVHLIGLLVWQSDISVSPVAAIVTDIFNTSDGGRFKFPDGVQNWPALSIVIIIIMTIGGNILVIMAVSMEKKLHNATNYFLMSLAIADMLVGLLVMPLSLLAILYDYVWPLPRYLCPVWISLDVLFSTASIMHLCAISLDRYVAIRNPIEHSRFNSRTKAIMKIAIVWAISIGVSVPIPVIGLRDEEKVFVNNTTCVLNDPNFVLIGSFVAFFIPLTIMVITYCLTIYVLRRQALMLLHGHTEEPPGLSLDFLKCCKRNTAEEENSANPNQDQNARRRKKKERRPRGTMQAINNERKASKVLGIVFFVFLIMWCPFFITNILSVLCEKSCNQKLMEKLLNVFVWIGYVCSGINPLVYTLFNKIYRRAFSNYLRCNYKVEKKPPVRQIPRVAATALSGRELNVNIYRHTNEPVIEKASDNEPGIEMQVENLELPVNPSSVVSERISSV
Method in brief: (§2)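 Competitive displacement of the corresponding radioligand, run by an outside contract lab under its internal protocols. Data from one representative experiment in duplicate.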

[6] = target: T1, 5-hydroxytryptamine receptor 6; experiment: Binding affinity to human recombinant 5HT6 receptor by radioligand displacement assay; method in brief: as §2
[7] = target: 5-hydroxytryptamine receptor 7 (Homo sapiens, UniProt P34969); experiment: Binding affinity to 5HT7 receptor by radioligand displacement assay; method in brief: as §2
Chain of 5-hydroxytryptamine receptor 7 (P34969 whole entry): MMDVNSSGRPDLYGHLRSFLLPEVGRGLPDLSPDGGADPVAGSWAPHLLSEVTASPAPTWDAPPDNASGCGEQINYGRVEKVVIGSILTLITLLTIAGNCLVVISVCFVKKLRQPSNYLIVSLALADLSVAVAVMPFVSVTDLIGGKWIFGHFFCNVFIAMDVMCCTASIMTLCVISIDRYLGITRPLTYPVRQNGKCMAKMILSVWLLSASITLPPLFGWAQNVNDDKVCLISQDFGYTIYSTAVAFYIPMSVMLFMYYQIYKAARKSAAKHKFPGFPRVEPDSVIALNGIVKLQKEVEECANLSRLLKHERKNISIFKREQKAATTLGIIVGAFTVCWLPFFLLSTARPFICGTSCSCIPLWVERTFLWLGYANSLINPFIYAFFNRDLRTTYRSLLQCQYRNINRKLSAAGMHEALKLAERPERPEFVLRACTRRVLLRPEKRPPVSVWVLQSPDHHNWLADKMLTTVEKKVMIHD

[8] = target: T1, 5-hydroxytryptamine receptor 6; experiment: Antagonist activity at human recombinant 5HT6 receptor expressed in HEK293 cells assessed as inhibition of serotonin-induced cAMP production by LANCE assay; type: functional, cell-based; method in brief: as §1

T1 sequence (P50406 whole entry): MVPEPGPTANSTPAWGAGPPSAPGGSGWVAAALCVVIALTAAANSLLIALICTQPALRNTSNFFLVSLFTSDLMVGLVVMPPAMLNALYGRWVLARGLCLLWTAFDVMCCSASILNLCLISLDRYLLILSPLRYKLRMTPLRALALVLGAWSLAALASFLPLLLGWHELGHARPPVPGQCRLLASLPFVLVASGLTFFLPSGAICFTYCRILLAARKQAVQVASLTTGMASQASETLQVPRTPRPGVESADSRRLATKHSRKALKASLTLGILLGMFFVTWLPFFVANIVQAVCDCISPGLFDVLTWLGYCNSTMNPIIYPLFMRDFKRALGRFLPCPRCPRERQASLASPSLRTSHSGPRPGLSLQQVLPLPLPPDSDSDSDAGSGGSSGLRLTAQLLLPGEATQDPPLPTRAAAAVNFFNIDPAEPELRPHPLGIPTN

SMILES: Cc1ccc2c(c1)c1c(n2CCc2ccc(C)nc2)CCN(C)C1 [LATREPIRDINE]
Ki [1]: 0.026 µM | Ki [2]: 0.119 µM | Imax [3]: 100% | Ki [4]: > 0.1 µM | Ki [5]: 0.076 µM | Ki [6]: 0.034 µM | Ki [7]: 0.008 µM

SMILES: CN1CCc2c(c3cc(S(C)(=O)=O)ccc3n2C)C1.Cl
IC50 ([8]; hek293): Not Active

SMILES: CN1CCc2[nH]c3ccc(S(=O)(=O)N(C)C)cc3c2C1
IC50 ([8]; read-out: IC50): 26 µM | Imax [3]: 100%

The next lines start with the values.

Imax [3]: 100%
SMILES: CN1CCc2[nH]c3ccc(S(=O)(=O)c4cccc(F)c4)cc3c2C1

IC50 ([8]; read-out: IC50): 3.4 µM | Imax [3]: 100%
SMILES: CN1CCc2[nH]c3ccc(S(=O)(=O)c4cccnc4)cc3c2C1
